Key:
[1] = biological target: Tyrosine-protein kinase receptor UFO (Homo sapiens, UniProt P30530); assay: Inhibition of Axl by TR-FRET based LanthaScreen assay
How it was run: (§1)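 LanthaScreen TR-FRET kinase format, run per the group's earlier protocol. IC50 from two independent experiments; for some compounds, PDGFRα and VEGFR2 values are means ± SD of three independent runs. The FGFR3 used was the K651E mutant.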

Ephrin type-B receptor 4 = biological target: T1, Ephrin type-B receptor 4 (Homo sapiens, UniProt P54760); assay: Inhibition of EPHB4 by TR-FRET based LanthaScreen assay; how it was run: as §1
T1 sequence (P54760 whole entry): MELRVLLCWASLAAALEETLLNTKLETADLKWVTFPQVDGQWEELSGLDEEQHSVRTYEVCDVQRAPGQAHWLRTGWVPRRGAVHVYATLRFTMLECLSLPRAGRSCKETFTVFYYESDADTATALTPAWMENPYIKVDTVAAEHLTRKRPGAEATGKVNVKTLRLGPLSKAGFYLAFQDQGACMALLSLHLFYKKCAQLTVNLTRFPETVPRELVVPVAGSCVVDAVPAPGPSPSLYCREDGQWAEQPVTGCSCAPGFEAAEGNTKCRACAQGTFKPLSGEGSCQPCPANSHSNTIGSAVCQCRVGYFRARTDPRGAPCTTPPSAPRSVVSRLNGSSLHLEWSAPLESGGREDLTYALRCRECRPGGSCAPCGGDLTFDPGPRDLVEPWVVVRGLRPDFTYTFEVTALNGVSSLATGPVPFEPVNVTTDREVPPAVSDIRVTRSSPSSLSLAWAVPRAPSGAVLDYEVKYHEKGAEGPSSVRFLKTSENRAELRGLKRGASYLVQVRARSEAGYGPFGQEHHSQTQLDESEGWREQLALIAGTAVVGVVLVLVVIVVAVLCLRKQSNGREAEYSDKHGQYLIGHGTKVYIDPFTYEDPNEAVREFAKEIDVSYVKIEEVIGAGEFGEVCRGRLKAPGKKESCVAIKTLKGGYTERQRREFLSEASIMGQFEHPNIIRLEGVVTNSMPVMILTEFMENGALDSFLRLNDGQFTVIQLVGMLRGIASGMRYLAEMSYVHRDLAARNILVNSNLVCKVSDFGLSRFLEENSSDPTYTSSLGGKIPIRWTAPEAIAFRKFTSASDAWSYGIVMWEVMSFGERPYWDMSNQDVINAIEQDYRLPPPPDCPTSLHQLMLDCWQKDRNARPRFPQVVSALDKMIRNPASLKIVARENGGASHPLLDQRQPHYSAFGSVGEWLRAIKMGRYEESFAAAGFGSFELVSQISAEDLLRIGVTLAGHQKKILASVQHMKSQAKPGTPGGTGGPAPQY

[2] = Inhibition of COT1 by Caliper mobility shift assay
How it was run: (§2)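 Caliper mobility shift kinase assay with phosphorylation of a substrate; IC50 derived from two independent experiments.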

[3] = biological target: ALK tyrosine kinase receptor (Homo sapiens, UniProt Q9UM73); assay: Inhibition of ALK by TR-FRET based LanthaScreen assay
Sequence of ALK tyrosine kinase receptor (Q9UM73 whole entry): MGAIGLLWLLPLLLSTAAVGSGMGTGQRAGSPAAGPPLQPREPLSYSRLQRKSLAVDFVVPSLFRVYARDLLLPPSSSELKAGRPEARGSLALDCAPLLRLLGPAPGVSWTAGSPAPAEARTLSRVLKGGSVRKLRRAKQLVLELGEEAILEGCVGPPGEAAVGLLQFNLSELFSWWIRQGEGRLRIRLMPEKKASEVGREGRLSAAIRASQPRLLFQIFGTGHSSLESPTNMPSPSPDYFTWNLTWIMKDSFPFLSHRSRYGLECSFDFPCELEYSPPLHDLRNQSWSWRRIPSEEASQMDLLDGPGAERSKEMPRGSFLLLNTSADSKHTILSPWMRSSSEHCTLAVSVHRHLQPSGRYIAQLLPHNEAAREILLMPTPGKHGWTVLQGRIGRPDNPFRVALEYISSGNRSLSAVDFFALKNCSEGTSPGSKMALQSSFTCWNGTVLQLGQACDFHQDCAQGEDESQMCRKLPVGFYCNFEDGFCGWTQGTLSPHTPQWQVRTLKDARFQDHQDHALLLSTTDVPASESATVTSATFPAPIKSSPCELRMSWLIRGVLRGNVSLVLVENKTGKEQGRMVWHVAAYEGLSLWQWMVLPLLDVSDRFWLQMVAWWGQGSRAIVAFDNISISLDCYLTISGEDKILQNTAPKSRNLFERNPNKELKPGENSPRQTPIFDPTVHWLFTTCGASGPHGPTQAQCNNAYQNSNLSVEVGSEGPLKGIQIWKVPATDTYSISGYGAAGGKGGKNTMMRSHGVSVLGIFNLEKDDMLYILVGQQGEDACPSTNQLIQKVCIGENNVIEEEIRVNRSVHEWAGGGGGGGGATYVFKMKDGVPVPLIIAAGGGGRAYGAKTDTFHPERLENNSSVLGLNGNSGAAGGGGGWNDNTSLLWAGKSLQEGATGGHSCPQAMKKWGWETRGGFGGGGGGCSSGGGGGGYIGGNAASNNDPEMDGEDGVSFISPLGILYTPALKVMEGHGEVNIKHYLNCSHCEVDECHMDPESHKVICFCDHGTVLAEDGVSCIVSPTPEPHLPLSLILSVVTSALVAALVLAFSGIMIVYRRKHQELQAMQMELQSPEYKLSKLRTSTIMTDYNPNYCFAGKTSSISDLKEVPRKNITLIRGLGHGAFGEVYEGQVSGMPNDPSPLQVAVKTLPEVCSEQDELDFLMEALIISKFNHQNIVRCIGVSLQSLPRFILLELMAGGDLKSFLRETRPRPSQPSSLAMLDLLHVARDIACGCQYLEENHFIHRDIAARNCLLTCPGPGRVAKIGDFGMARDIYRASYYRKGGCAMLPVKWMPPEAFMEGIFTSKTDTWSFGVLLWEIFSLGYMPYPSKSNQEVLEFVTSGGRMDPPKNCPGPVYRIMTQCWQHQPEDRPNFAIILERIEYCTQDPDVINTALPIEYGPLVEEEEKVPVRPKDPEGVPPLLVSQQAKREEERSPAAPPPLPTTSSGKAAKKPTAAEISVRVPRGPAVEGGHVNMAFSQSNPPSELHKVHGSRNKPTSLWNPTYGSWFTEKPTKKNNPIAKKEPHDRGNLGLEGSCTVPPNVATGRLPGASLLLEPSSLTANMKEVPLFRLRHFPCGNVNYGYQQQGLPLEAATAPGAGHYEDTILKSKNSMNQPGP
How it was run: (§3)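 TR-FRET LanthaScreen kinase assay with phosphorylation of a substrate; FGFR3 used as the K651E mutant. IC50 derived from two independent experiments; for some compounds, ALK and cKIT values are averages ± SDs of three independent experiments.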

Insulin receptor = Insulin receptor (Homo sapiens, UniProt P06213); assay: Inhibition of INSR by TR-FRET based LanthaScreen assay; how it was run: as §1
[4] = biological target: Receptor tyrosine-protein kinase erbB-2 (Homo sapiens, UniProt P04626); assay: Inhibition of HER2 by TR-FRET based LanthaScreen assay; how it was run: as §1
[5] = biological target: Non-receptor tyrosine-protein kinase TYK2 (Homo sapiens, UniProt P29597); assay: Inhibition of TYK2 by TR-FRET based LanthaScreen assay; how it was run: as §1
Sequence of Non-receptor tyrosine-protein kinase TYK2 (P29597 whole entry): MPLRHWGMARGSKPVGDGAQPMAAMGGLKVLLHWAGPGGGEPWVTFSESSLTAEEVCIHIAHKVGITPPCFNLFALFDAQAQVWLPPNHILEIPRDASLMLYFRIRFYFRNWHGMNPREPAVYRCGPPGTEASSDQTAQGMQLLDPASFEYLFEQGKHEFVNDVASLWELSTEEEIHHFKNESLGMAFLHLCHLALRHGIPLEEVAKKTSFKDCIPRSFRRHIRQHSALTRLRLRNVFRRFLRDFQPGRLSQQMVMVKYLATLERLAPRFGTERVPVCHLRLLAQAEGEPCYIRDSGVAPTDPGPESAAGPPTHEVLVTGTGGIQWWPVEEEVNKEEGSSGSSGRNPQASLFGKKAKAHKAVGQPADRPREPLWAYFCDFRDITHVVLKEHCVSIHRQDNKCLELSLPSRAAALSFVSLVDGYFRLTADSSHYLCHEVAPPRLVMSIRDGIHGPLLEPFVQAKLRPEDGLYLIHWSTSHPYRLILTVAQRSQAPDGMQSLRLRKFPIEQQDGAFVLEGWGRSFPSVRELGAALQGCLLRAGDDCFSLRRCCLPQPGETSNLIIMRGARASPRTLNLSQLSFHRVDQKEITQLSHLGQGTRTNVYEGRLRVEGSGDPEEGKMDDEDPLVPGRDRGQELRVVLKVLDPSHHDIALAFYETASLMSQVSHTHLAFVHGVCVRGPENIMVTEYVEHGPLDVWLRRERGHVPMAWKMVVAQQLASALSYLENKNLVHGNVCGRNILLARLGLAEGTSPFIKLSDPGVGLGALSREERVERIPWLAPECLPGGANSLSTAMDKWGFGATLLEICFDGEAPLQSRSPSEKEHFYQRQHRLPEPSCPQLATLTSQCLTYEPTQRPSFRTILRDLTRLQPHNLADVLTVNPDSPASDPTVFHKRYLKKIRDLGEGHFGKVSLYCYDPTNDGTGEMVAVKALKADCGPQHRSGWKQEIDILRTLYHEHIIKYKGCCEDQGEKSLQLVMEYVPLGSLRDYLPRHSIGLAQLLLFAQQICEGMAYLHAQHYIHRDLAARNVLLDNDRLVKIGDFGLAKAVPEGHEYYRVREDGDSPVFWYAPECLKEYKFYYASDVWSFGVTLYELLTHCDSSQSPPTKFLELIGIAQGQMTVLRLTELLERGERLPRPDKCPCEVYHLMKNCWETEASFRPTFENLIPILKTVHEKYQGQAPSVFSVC

Aurora kinase A = Aurora kinase A (Homo sapiens, UniProt O14965); assay: Inhibition of Aurora A kinase by Caliper mobility shift assay
Sequence of Aurora kinase A (O14965 whole entry): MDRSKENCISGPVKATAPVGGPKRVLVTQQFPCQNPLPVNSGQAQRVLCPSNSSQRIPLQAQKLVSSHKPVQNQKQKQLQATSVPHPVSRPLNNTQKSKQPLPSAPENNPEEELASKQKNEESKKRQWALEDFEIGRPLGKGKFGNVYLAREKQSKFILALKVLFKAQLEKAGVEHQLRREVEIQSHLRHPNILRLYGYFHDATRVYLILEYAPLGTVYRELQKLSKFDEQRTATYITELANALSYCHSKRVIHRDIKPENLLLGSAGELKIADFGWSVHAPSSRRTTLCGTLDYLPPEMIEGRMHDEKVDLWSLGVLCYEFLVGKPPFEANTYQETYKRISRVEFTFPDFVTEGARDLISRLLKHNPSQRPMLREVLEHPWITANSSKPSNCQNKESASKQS
How it was run: (§4)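 Caliper microfluidic mobility shift readout of substrate phosphorylation, run per the group's earlier kinase protocol. IC50 taken from two independent experiments.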

[6] = biological target: Platelet-derived growth factor receptor alpha (Homo sapiens, UniProt P16234, V561D); assay: Inhibition of PDGFRalpha V561D mutant by TR-FRET based LanthaScreen assay; how it was run: as §1
[7] = biological target: Tyrosine-protein kinase JAK1 (Homo sapiens, UniProt P23458); assay: Inhibition of JAK1 by TR-FRET based LanthaScreen assay
[8] = biological target: Proto-oncogene tyrosine-protein kinase receptor Ret (Homo sapiens, UniProt P07949); assay: Inhibition of RET by TR-FRET based LanthaScreen assay; how it was run: as §1
[9] = biological target: Cyclin-dependent kinase 2 (Homo sapiens, UniProt P24941); assay: Inhibition of CDK2A by Caliper mobility shift assay; how it was run: as §4
[10] = biological target: Rho-associated protein kinase 2 (Homo sapiens, UniProt O75116); assay: Inhibition of ROCK2 by Caliper mobility shift assay; how it was run: as §4
[11] = biological target: T2, Vascular endothelial growth factor receptor 2 (Homo sapiens, UniProt P35968); assay: Inhibition of VEGFR2 by TR-FRET based LanthaScreen assay; how it was run: as §1
[12] = biological target: Mast/stem cell growth factor receptor Kit (Homo sapiens, UniProt P10721); assay: Inhibition of cKIT by TR-FRET based LanthaScreen assay; how it was run: as §3
Sequence of Mast/stem cell growth factor receptor Kit (P10721 whole entry): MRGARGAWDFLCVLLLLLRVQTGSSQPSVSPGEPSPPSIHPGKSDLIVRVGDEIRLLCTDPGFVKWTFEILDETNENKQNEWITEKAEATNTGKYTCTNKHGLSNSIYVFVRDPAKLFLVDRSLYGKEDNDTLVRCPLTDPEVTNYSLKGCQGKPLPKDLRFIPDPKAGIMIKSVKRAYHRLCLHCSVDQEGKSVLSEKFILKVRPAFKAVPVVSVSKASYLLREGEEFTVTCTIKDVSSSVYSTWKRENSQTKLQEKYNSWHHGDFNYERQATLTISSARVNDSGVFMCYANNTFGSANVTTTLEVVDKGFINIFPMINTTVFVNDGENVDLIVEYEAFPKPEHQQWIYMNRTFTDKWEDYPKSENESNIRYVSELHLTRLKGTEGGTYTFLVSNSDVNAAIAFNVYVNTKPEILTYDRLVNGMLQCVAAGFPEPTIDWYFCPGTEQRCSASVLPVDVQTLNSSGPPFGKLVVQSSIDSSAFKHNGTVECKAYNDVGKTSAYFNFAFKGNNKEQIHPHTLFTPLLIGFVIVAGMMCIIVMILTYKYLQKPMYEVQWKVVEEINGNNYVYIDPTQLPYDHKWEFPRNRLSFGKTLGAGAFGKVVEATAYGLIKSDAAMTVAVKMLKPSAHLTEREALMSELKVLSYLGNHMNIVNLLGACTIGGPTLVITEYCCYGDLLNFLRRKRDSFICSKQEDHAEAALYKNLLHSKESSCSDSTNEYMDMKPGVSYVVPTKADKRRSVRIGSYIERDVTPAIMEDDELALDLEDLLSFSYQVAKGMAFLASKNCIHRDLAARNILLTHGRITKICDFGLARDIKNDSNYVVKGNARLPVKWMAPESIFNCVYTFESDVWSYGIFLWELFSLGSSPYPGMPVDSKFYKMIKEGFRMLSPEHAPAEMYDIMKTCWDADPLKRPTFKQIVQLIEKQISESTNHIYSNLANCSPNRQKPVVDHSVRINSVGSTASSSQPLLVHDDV

[13] = biological target: Glycogen synthase kinase-3 beta (Homo sapiens, UniProt P49841); assay: Inhibition of GSK3-beta by TR-FRET based LanthaScreen assay; how it was run: as §1
[14] = biological target: Mitogen-activated protein kinase 1 (Homo sapiens, UniProt P28482); assay: Inhibition of ERK2 by Caliper mobility shift assay; how it was run: as §2
Sequence of Mitogen-activated protein kinase 1 (P28482 whole entry): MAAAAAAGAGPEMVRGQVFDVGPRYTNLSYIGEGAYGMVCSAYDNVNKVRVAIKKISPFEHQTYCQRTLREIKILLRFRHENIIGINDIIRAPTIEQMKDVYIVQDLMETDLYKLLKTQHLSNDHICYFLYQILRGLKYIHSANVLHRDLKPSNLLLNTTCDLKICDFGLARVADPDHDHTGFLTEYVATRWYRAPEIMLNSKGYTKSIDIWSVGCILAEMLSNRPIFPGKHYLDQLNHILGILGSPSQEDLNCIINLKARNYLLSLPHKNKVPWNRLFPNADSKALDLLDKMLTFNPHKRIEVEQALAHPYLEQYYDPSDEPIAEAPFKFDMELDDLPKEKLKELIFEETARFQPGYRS

[15] = biological target: Mitogen-activated protein kinase 14 (Homo sapiens, UniProt Q16539); assay: Inhibition of p38alpha by Caliper mobility shift assay; how it was run: as §4
Ephrin type-A receptor 4 = Ephrin type-A receptor 4 (Homo sapiens, UniProt P54764); assay: Inhibition of EPHA4 by TR-FRET based LanthaScreen assay; how it was run: as §1
[16] = biological target: Tyrosine-protein kinase JAK2 (Homo sapiens, UniProt O60674); assay: Inhibition of JAK2 by TR-FRET based LanthaScreen assay
[17] = biological target: Tyrosine-protein kinase ABL1 (Homo sapiens, UniProt P00519, T315I); assay: Inhibition of cABL T315I mutant by Caliper mobility shift assay; how it was run: as §4
[18] = biological target: cAMP-dependent protein kinase catalytic subunit alpha (Homo sapiens, UniProt P17612); assay: Inhibition of PKAalpha by TR-FRET LanthaScreen assay
[19] = biological target: Serine/threonine-protein kinase N2 (Homo sapiens, UniProt Q16513); assay: Inhibition of PKN2 by Caliper mobility shift assay; how it was run: as §4
[20] = biological target: Fibroblast growth factor receptor 3 (Homo sapiens, UniProt P22607); assay: Inhibition of FGFR3 by TR-FRET based LanthaScreen assay; how it was run: as §1
[21] = biological target: Serine/threonine-protein kinase N1 (Homo sapiens, UniProt Q16512); assay: Inhibition of PKN1 by Caliper mobility shift assay; how it was run: as §4
[22] = Inhibition of CDK4D1 by Caliper mobility shift assay; how it was run: as §2
[23] = biological target: Insulin-like growth factor 1 receptor (Homo sapiens, UniProt P08069); assay: Inhibition of IGF1R by TR-FRET based LanthaScreen assay; how it was run: as §1
[24] = biological target: MAP kinase-interacting serine/threonine-protein kinase 2 (Homo sapiens, UniProt Q9HBH9); assay: Inhibition of MNK2 by TR-FRET based LanthaScreen assay; how it was run: as §3
[25] = Inhibition of PKAtau by TR-FRET based LanthaScreen assay; how it was run: as §3
[26] = biological target: Hepatocyte growth factor receptor (Homo sapiens, UniProt P08581); assay: Inhibition of HGFR by TR-FRET based LanthaScreen assay; how it was run: as §1
[27] = biological target: Tyrosine-protein kinase JAK3 (Homo sapiens, UniProt P52333); assay: Inhibition of JAK3 by Caliper mobility shift assay; how it was run: as §4
[28] = biological target: Tyrosine-protein kinase ZAP-70 (Homo sapiens, UniProt P43403); assay: Inhibition of ZAP70 by TR-FRET based LanthaScreen assay; how it was run: as §1
[29] = biological target: Tyrosine-protein kinase Lck (Homo sapiens, UniProt P06239); assay: Inhibition of LCK by TR-FRET based LanthaScreen assay
Sequence of Tyrosine-protein kinase Lck (P06239 whole entry): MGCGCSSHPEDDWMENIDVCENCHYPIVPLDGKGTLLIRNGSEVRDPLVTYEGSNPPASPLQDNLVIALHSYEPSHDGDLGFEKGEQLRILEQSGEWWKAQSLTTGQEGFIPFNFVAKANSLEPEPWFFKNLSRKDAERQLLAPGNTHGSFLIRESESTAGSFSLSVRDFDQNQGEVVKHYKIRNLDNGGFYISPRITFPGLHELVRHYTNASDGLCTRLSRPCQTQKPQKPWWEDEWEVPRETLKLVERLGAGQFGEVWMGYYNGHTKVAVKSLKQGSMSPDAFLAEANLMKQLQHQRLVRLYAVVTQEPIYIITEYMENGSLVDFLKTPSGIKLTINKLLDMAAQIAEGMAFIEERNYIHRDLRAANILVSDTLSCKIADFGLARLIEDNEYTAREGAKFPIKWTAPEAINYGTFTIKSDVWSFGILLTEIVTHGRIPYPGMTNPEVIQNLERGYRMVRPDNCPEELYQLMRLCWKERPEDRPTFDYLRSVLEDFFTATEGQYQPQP

Plasma [30] = assay: Metabolic stability in human plasma assessed as compound conversion to metabolite C7'-C8' E isomer at 55 uM after 20 mins at 37 degC; assay type: ADME, cell-free
Plasma [31] = assay: Metabolic stability in mouse plasma assessed as compound conversion to metabolite C7'-C8' E isomer; assay type: ADME, cell-free
Blood = assay: Metabolic stability in mouse blood assessed as compound conversion to metabolite C7'-C8' E isomer; assay type: ADME, tissue-based
[32] = biological target: MAP kinase-activated protein kinase 5 (Homo sapiens, UniProt Q8IW41); assay: Inhibition of MK5 by TR-FRET based LanthaScreen assay; how it was run: as §1
[33] = biological target: Dual specificity mitogen-activated protein kinase kinase 2 (Homo sapiens, UniProt P36507); assay: Inhibition of MEK2 by TR-FRET based LanthaScreen assay; how it was run: as §1
[34] = biological target: T2, Vascular endothelial growth factor receptor 2; assay: Inhibition of VEGFR2 autophosphorylation by cell based assay
[35] = Chemical stability in HEPES buffer assessed as compound isomerization at pH 7.0 to 7.5 for 24 hrs at 37 degC; assay type: physicochemical; conditions: read-out: Activity
How it was run: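 Compound incubated in HEPES buffer at pH 7.0−7.5 for 24 h at 37 °C; read-out is the percentage isomerization to the C7′-C8′ E isomer.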

[36] = biological target: Tyrosine-protein kinase BTK (Homo sapiens, UniProt Q06187); assay: Inhibition of BTK by TR-FRET based LanthaScreen assay

Compound	IC50 [1] [µM]	IC50 (Ephrin type-B receptor 4) [µM]	IC50 [2] [µM]	IC50 [3] [µM]	IC50 (Insulin receptor) [µM]	IC50 [4] [µM]	IC50 [5] [µM]	IC50 (Aurora kinase A) [µM]	IC50 [6] [µM]	IC50 [7] [µM]	IC50 [8] [µM]	IC50 [9] [µM]	IC50 [10] [µM]	IC50 [11] [µM]	IC50 [12] [µM]	IC50 [13] [µM]	IC50 [14] [µM]	IC50 [15] [µM]	IC50 (Ephrin type-A receptor 4) [µM]	IC50 [29] [µM]	other results
COc1cc(O)c2c(c1)CCC[C@H](O)CC(=O)/C=C\C[C@H](C)OC2=O	> 10	7.4	> 10	0.763	> 10	> 10	4.4	> 10	0.00723	> 10	7.2	> 10	> 10	0.0058	0.673	> 10	6.4	> 10	> 10	4.7	IC50 [16]: > 10 µM; IC50 [17]: > 10 µM; IC50 [18]: > 10 µM; IC50 [19]: > 10 µM; IC50 [20]: > 10 µM; IC50 [21]: > 10 µM; IC50 [22]: > 10 µM; IC50 [23]: > 10 µM; IC50 [24]: 0.15 µM; IC50 [25]: > 10 µM; IC50 [26]: > 10 µM; IC50 [27]: > 10 µM; IC50 [28]: > 10 µM
COc1cc(O)c2c(c1)/C=C/C[C@H](O)[C@H](O)C(=O)/C=C\C[C@H](C)OC2=O																					Stability (Plasma [30]): 50%; t1/2 (Plasma [31]): 20 min; t1/2 (Blood): 20 min
COc1cc(O)c2c(c1)CCC[C@H](O)[C@H](O)C(=O)/C=C\C[C@H](C)OC2=O	> 10	> 10	> 10	0.763	> 10	> 10	4.1	> 10	0.00238	> 10	> 10	> 10	> 10	0.002	0.303	> 10	0.95	> 10	> 10	6.2	IC50 [32]: 0.64 µM; IC50 [33]: 0.015 µM; IC50 [16]: > 10 µM; IC50 [17]: > 10 µM; IC50 [18]: > 10 µM; IC50 [19]: > 10 µM; IC50 [20]: > 10 µM; IC50 [21]: > 10 µM; IC50 [22]: > 10 µM; IC50 [23]: > 10 µM; IC50 [34]: 0.057 µM; IC50 [25]: > 10 µM; IC50 [26]: > 10 µM; degraded at 24 h [35]: < 1%; IC50 [36]: > 10 µM; IC50 [27]: > 10 µM; IC50 [28]: > 10 µM
COc1cc(O)c2c(c1)CCC[C@H](O)CC(=O)/C=C/C[C@H](C)OC2=O		> 10		> 10			> 10		0.18		> 10			0.19	7.6		> 10			> 10	
COc1cc(O)c2c(c1)CCCCCC(=O)/C=C\C[C@H](C)OC2=O		> 10		3.5			> 10		0.095		> 10			0.17	> 10		> 10			> 10	IC50 [32]: > 10 µM; IC50 [33]: 6.84 µM; IC50 [24]: > 10 µM
